The molecules below were run on CCRF-CEM (assay: Growth inhibition of human CCRF-CEM cells assessed as cell growth at 0.01 uM incubated for 48 hrs by sulforhodamine B assay relative to control). Conditions: read-out: Activity.
Assay type: functional
Outline: (§1)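 NCI Developmental Therapeutics Program NCI60 panel. Compounds that were active in the 10 µM one-dose screen went on to dose–response testing. Growth at each concentration is expressed relative to untreated control (100%). GI50 (concentration giving 50% of maximal inhibition of proliferation) and TGI (concentration giving total growth inhibition) were derived from the curves.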

SMILES | growth at 0.01 µM
CN1CCc2nc3sc(C(N)=O)c(N)c3c(-c3cccs3)c2C1 | 103%

Each molecule was assayed on NCI-H226 (assay: Growth inhibition of human NCI-H226 cells assessed as cell growth at 0.01 uM incubated for 48 hrs by sulforhodamine B assay relative to control). Conditions: read-out: Activity.
Assay type: functional

SMILES | growth at 0.01 µM
CN1CCc2nc3sc(C(N)=O)c(N)c3c(-c3cccs3)c2C1 | 93%

Each molecule was assayed on SK-MEL-28 (assay: Growth inhibition of human SK-MEL-28 cells assessed as cell growth at 0.01 uM incubated for 48 hrs by sulforhodamine B assay relative to control). Conditions: read-out: Activity.
Assay type: functional

SMILES | growth at 0.01 µM
CN1CCc2nc3sc(C(N)=O)c(N)c3c(-c3cccs3)c2C1 | 106%

The molecules below were run on HOP-92 (assay: Growth inhibition of human HOP-92 cells assessed as cell growth at 0.1 uM incubated for 48 hrs by sulforhodamine B assay relative to control). Conditions: read-out: Activity.
Assay type: functional

SMILES | growth at 0.1 µM
CN1CCc2nc3sc(C(N)=O)c(N)c3c(-c3cccs3)c2C1 | 116%

What follows are molecules tested on NCI-H23 (assay: Growth inhibition of human NCI-H23 cells assessed as cell growth at 0.1 uM incubated for 48 hrs by sulforhodamine B assay relative to control). Conditions: read-out: Activity.
Assay type: functional

SMILES | growth at 0.1 µM
CN1CCc2nc3sc(C(N)=O)c(N)c3c(-c3cccs3)c2C1 | 95%

These molecules were tested on HCC 2998 (assay: Growth inhibition of human HCC 2998 cells assessed as cell growth at 0.1 uM incubated for 48 hrs by sulforhodamine B assay relative to control). Conditions: read-out: Activity.
Assay type: functional
Outline: as §1

SMILES | growth at 0.1 µM
CN1CCc2nc3sc(C(N)=O)c(N)c3c(-c3cccs3)c2C1 | 99%

What follows are molecules tested on HCT-116 (assay: Growth inhibition of human HCT-116 cells assessed as cell growth at 0.1 uM incubated for 48 hrs by sulforhodamine B assay relative to control). Conditions: read-out: Activity.
Assay type: functional

SMILES | growth at 0.1 µM
CN1CCc2nc3sc(C(N)=O)c(N)c3c(-c3cccs3)c2C1 | 102%

These molecules were tested on U-251 (assay: Growth inhibition of human U-251 cells assessed as cell growth at 0.1 uM incubated for 48 hrs by sulforhodamine B assay relative to control). Conditions: read-out: Activity.
Assay type: functional

SMILES | growth at 0.1 µM
CN1CCc2nc3sc(C(N)=O)c(N)c3c(-c3cccs3)c2C1 | 98%

These molecules were tested on SK-MEL-5 (assay: Growth inhibition of human SK-MEL-5 cells assessed as cell growth at 0.1 uM incubated for 48 hrs by sulforhodamine B assay relative to control). Conditions: read-out: Activity.
Assay type: functional

SMILES | growth at 0.1 µM
CN1CCc2nc3sc(C(N)=O)c(N)c3c(-c3cccs3)c2C1 | 91%

These molecules were tested on SK-OV-3 (assay: Growth inhibition of human SK-OV-3 cells assessed as cell growth at 0.1 uM incubated for 48 hrs by sulforhodamine B assay relative to control). Conditions: read-out: Activity.
Assay type: functional

SMILES | growth at 0.1 µM
CN1CCc2nc3sc(C(N)=O)c(N)c3c(-c3cccs3)c2C1 | 92%

The molecules below were run on RXF 393 (assay: Growth inhibition of human RXF 393 cells assessed as cell growth at 0.1 uM incubated for 48 hrs by sulforhodamine B assay relative to control). Conditions: read-out: Activity.
Assay type: functional

SMILES | growth at 0.1 µM
CN1CCc2nc3sc(C(N)=O)c(N)c3c(-c3cccs3)c2C1 | 85%

The molecules below were run on PC-3 (assay: Growth inhibition of human PC-3 cells assessed as cell growth at 0.1 uM incubated for 48 hrs by sulforhodamine B assay relative to control). Conditions: read-out: Activity.
Assay type: functional

SMILES | growth at 0.1 µM
CN1CCc2nc3sc(C(N)=O)c(N)c3c(-c3cccs3)c2C1 | 110%

These molecules were tested on MDA-MB-231 (assay: Growth inhibition of human MDA-MB-231 cells assessed as cell growth at 0.1 uM incubated for 48 hrs by sulforhodamine B assay relative to control). Conditions: read-out: Activity.
Assay type: functional

SMILES | growth at 0.1 µM
CN1CCc2nc3sc(C(N)=O)c(N)c3c(-c3cccs3)c2C1 | 109%

The molecules below were run on T47D (assay: Growth inhibition of human T47D cells assessed as cell growth at 0.1 uM incubated for 48 hrs by sulforhodamine B assay relative to control). Conditions: read-out: Activity.
Assay type: functional

SMILES | growth at 0.1 µM
CN1CCc2nc3sc(C(N)=O)c(N)c3c(-c3cccs3)c2C1 | 94%

The molecules below were run on HCT-116 (assay: Growth inhibition of human HCT-116 cells assessed as cell growth at 1 uM incubated for 48 hrs by sulforhodamine B assay relative to control). Conditions: read-out: Activity.
Assay type: functional

SMILES | growth at 1 µM
CN1CCc2nc3sc(C(N)=O)c(N)c3c(-c3cccs3)c2C1 | 75%

These molecules were tested on HT-29 (assay: Growth inhibition of human HT-29 cells assessed as cell growth at 1 uM incubated for 48 hrs by sulforhodamine B assay relative to control). Conditions: read-out: Activity.
Assay type: functional

SMILES | growth at 1 µM
CN1CCc2nc3sc(C(N)=O)c(N)c3c(-c3cccs3)c2C1 | 91%

Each molecule was assayed on SF-268 (assay: Growth inhibition of human SF-268 cells assessed as cell growth at 1 uM incubated for 48 hrs by sulforhodamine B assay relative to control). Conditions: read-out: Activity.
Assay type: functional

SMILES | growth at 1 µM
CN1CCc2nc3sc(C(N)=O)c(N)c3c(-c3cccs3)c2C1 | 107%

The molecules below were run on LOX IMVI (assay: Growth inhibition of human LOX IMVI cells assessed as cell growth at 1 uM incubated for 48 hrs by sulforhodamine B assay relative to control). Conditions: read-out: Activity.
Assay type: functional

SMILES | growth at 1 µM
CN1CCc2nc3sc(C(N)=O)c(N)c3c(-c3cccs3)c2C1 | 56%

What follows are molecules tested on M14 (assay: Growth inhibition of human M14 cells assessed as cell growth at 1 uM incubated for 48 hrs by sulforhodamine B assay relative to control). Conditions: read-out: Activity.
Assay type: functional

SMILES | growth at 1 µM
CN1CCc2nc3sc(C(N)=O)c(N)c3c(-c3cccs3)c2C1 | 115%

The molecules below were run on OVCAR-8 (assay: Growth inhibition of human OVCAR-8 cells assessed as cell growth at 1 uM incubated for 48 hrs by sulforhodamine B assay relative to control). Conditions: read-out: Activity.
Assay type: functional

SMILES | growth at 1 µM
CN1CCc2nc3sc(C(N)=O)c(N)c3c(-c3cccs3)c2C1 | 82%

The molecules below were run on RXF 393 (assay: Growth inhibition of human RXF 393 cells assessed as cell growth at 1 uM incubated for 48 hrs by sulforhodamine B assay relative to control). Conditions: read-out: Activity.
Assay type: functional

SMILES | growth at 1 µM
CN1CCc2nc3sc(C(N)=O)c(N)c3c(-c3cccs3)c2C1 | 55%

Each molecule was assayed on Hs-578T (assay: Growth inhibition of human Hs-578T cells assessed as cell growth at 1 uM incubated for 48 hrs by sulforhodamine B assay relative to control). Conditions: read-out: Activity.
Assay type: functional

SMILES | growth at 1 µM
CN1CCc2nc3sc(C(N)=O)c(N)c3c(-c3cccs3)c2C1 | 91%

The molecules below were run on T47D (assay: Growth inhibition of human T47D cells assessed as cell growth at 1 uM incubated for 48 hrs by sulforhodamine B assay relative to control). Conditions: read-out: Activity.
Assay type: functional

SMILES | growth at 1 µM
CN1CCc2nc3sc(C(N)=O)c(N)c3c(-c3cccs3)c2C1 | 84%

What follows are molecules tested on HCC 2998 (assay: Growth inhibition of human HCC 2998 cells assessed as cell growth at 100 uM incubated for 48 hrs by sulforhodamine B assay relative to control). Conditions: read-out: Activity.
Assay type: functional
Outline: as §1

SMILES | growth at 100 µM
CN1CCc2nc3sc(C(N)=O)c(N)c3c(-c3cccs3)c2C1 | -29%
